Results as given in ChEMBL document CHEMBL4190364, “Design, synthesis and anti-HIV evaluation of novel diarylpyridine derivatives as potent HIV-1 NNRTIs” (Eur J Med Chem, 2017).

Columns and labels:
[1] = tested on: Human immunodeficiency virus 2; assay: Antiviral activity against HIV2 ROD infected in human MT4 cells assessed as inhibition of virus-induced cytopathogenicity by measuring virus-induced syncytium formation by MTT assay; assay type: functional, organism-based; conditions: Human immunodeficiency virus 2, ISOLATE ROD
Outline: (§1)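 MT-4 cells, exponentially growing, spun 5 min at 220 g and resuspended at 6×10^5 cells/mL. Infected with virus stock at 100-300 CCID₅₀ (HIV-1 IIIB or HIV-2 ROD). Serial fivefold compound dilutions were tested in triplicate wells. Viability was read by MTT after 5 days at 540 and 690 nm, using the median OD of three wells. EC₅₀ was taken as 50% inhibition of virus-induced syncytium formation.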

[2] = Cytotoxicity in mock-infected human MT4 cells assessed as reduction in cell viability by MTT assay; assay type: cell-based
Outline: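 Mock-infected MT-4 cells were run in parallel with the infected series: 6×10^5 cells/mL, serial fivefold compound dilutions, triplicate wells. MTT viability was read 5 days later at 540/690 nm from the median OD of three wells. CC₅₀ is the concentration cutting OD540 of mock-infected controls by 50%.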

[3] = tested on: Human immunodeficiency virus 1; assay: Antiviral activity against HIV1 RES056 expressing reverse transcriptase K103N/Y181C double mutant infected in human MT4 cells assessed as inhibition of virus-induced cytopathogenicity by measuring virus-induced syncytium formation by MTT assay; assay type: functional, organism-based; conditions: Human immunodeficiency virus 1, RES056, MT4
Outline: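 MT-4 cells (exponentially growing, spun 5 min at 220 g, resuspended at 6×10^5 cells/mL) infected with 100-300 CCID₅₀ virus; serial fivefold compound dilutions added at start, triplicate wells, mock-infected set in parallel. Viability read by MTT reduction at 540 and 690 nm after 5 days; median OD of three wells; EC₅₀ = concentration inhibiting virus-induced syncytium formation by 50%.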

[4] = Selectivity index, ratio of CC50 for mock-infected human MT4 cells to EC50 for antiviral activity against HIV1 3B infected in human MT4 cells; assay type: toxicity, cell-based; conditions: mock-infected (CC50) and HIV1 3B infected (EC50)
Outline: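 SI is CC₅₀/EC₅₀. Both values come from parallel MTT readings on mock-infected and HIV-1 IIIB-infected (100-300 CCID₅₀) MT-4 cells, in triplicate wells with serial fivefold dilutions, read after 5 days.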

[5] = tested on: Human immunodeficiency virus 1; assay: Antiviral activity against HIV1 3B infected in human MT4 cells assessed as inhibition of virus-induced cytopathogenicity by measuring virus-induced syncytium formation by MTT assay; assay type: functional, organism-based; conditions: Human immunodeficiency virus 1, 3B
Outline: as §1, with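 “wells.” for “wells. EC₅₀ was taken as 50% inhibition of virus-induced syncytium formation.”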

[6] = biological target: Human immunodeficiency virus type 1 reverse transcriptase (Human immunodeficiency virus 1, UniProt Q72547); assay: Inhibition of recombinant wild type HIV1 reverse transcriptase p66/p51 assessed as reduction in biotin-dUTP incorporation incubated for 40 mins using poly(rA) template and oligo(dT)16 primer by picogreen dye based spectrofluorometry
[7] = tested on: Human immunodeficiency virus 1; assay: Potency index, ratio of EC50 for nevirapine to EC50 for test compound for antiviral activity against HIV1 3B infected in human MT4 cells by MTT assay; assay type: functional
[8] = biological target: Human immunodeficiency virus type 1 reverse transcriptase (Human immunodeficiency virus 1) (UniProt Q72547); assay: Potency index, ratio of IC50 for nevirapine to IC50 for test compound for inhibition of recombinant wild type HIV1 reverse transcriptase p66/p51 incubated for 40 mins using poly(rA) template and oligo(dT)16 primer by picogreen dye based spectrofluorometry

| Compound | EC50 [1] | CC50 [2] | EC50 [3] | selectivity ratio [4] | EC50 [5] | IC50 [6] | Ratio EC50 [7] | Ratio IC50 [8] |
| --- | --- | --- | --- | --- | --- | --- | --- | --- |
| N#Cc1ccc(Nc2cc(Oc3c(Cl)cc(Cl)cc3Cl)cnc2[N+](=O)[O-])cc1 | > 287 µM | > 287 µM | > 287 µM | > 924 | 0.31 µM | – | – | – |
| Cc1cc(C)c(Oc2cnc(N)c(Nc3ccc(C#N)cc3)c2)c(C)c1 | > 32.1 µM | 32.1 µM | > 32.1 µM | 227 | 0.14 µM | 0.09 µM | – | – |
| N#Cc1ccc(Nc2cc(Oc3c(F)cc(F)cc3F)cnc2[N+](=O)[O-])cc1 | > 324 µM | > 324 µM | > 324 µM | > 320 | 1.01 µM | – | – | – |
| Cc1cc(C#N)cc(C)c1Oc1cnc(N)c(Nc2ccc(C#N)cc2)c1 | > 39.5 µM | 39.5 µM | ≥ 11.5 µM | 577 | 0.07 µM | 0.17 µM | – | – |
| N#Cc1ccc(Nc2cc(Oc3c(Br)cc(Br)cc3Br)cnc2[N+](=O)[O-])cc1 | > 220 µM | > 220 µM | > 220 µM | > 277 | 0.79 µM | – | – | – |
| Cc1cc(C#N)cc(C)c1Oc1nc(Nc2ccc(C#N)cc2)nc(N)c1Br [ETRAVIRINE] | – | > 4.59 µM | – | – | – | – | – | – |
| Cc1cc(Cl)cc(C)c1Oc1cnc(N)c(Nc2ccc(C#N)cc2)c1 | > 35.1 µM | 35.1 µM | > 35.1 µM | 95 | 0.37 µM | 0.31 µM | – | – |
| Cc1cc(Br)cc(C)c1Oc1cnc([N+](=O)[O-])c(Nc2ccc(C#N)cc2)c1 | > 285 µM | > 285 µM | > 285 µM | > 64 | 4.41 µM | – | – | – |
| Cc1cn([C@H]2C[C@H](N=[N+]=[N-])[C@@H](CO)O2)c(=O)[nH]c1=O [ZIDOVUDINE] | – | > 7.48 µM | – | > 1290 | 0.006 µM | – | – | – |
| COc1cccc(OC)c1Oc1cnc([N+](=O)[O-])c(Nc2ccc(C#N)cc2)c1 | > 319 µM | > 319 µM | – | – | > 319 µM | – | – | – |
| N#Cc1ccc(Nc2cc(Oc3c(Cl)cc(Cl)cc3Cl)cnc2N)cc1 | ≥ 57.7 µM | 179 µM | > 179 µM | 680 | 0.26 µM | 0.16 µM | – | – |
| Cc1cc(C)c(Oc2cnc([N+](=O)[O-])c(Nc3ccc(C#N)cc3)c2)c(C)c1 | > 334 µM | > 334 µM | > 334 µM | > 1160 | 0.29 µM | – | – | – |
| N#Cc1ccc(Nc2cc(Oc3c(Br)cc(Br)cc3Br)cnc2N)cc1 | > 27.7 µM | 27.7 µM | > 27.7 µM | 55 | 0.5 µM | 0.17 µM | – | – |
| Cc1cccc(C)c1Nc1cnc([N+](=O)[O-])c(Nc2ccc(C#N)cc2)c1 | > 6.27 µM | 6.27 µM | > 6.27 µM | 6 | 1.06 µM | – | – | – |
| Cc1ccnc2c1NC(=O)c1cccnc1N2C1CC1 [NEVIRAPINE] | – | > 15 µM | > 15 µM | – | – | – | – | – |
| Cc1cc(C)c(Nc2cnc([N+](=O)[O-])c(Nc3ccc(C#N)cc3)c2)c(C)c1 | > 168 µM | 168 µM | > 168 µM | 3960 | 0.04 µM | 0.65 µM | 6 | – |
| Cc1cc(Cl)cc(C)c1Oc1cnc([N+](=O)[O-])c(Nc2ccc(C#N)cc2)c1 | > 317 µM | > 317 µM | > 317 µM | > 171 | 1.41 µM | – | – | – |
| Cc1cc(Br)c(Oc2cnc(N)c(Nc3ccc(C#N)cc3)c2)c(Br)c1 | > 264 µM | > 264 µM | > 264 µM | > 3800 | 0.07 µM | 0.05 µM | – | 45 |
| Cc1cc(Br)c(Oc2cnc([N+](=O)[O-])c(Nc3ccc(C#N)cc3)c2)c(Br)c1 | > 84.3 µM | 84.3 µM | > 84.3 µM | 1680 | 0.05 µM | 0.28 µM | – | – |
| COc1cccc(OC)c1Oc1cnc(N)c(Nc2ccc(C#N)cc2)c1 | > 345 µM | > 345 µM | > 345 µM | > 10 | 35.7 µM | 146 µM | – | – |
| Cc1cccc(C)c1Oc1cnc(N)c(Nc2ccc(C#N)cc2)c1 | > 378 µM | > 378 µM | > 378 µM | > 628 | 0.6 µM | 0.91 µM | – | – |
| O=C1Nc2ccc(Cl)cc2[C@@](C#CC2CC2)(C(F)(F)F)O1 [EFAVIRENZ] | – | > 6.34 µM | – | – | – | – | – | – |
| Cc1cccc(C)c1Oc1cnc([N+](=O)[O-])c(Nc2ccc(C#N)cc2)c1 | > 347 µM | > 347 µM | > 347 µM | > 171 | 2.03 µM | – | – | – |
| Cc1cc(Br)cc(C)c1Oc1cnc(N)c(Nc2ccc(C#N)cc2)c1 | > 26.7 µM | 26.7 µM | > 26.7 µM | 32 | 0.84 µM | 0.26 µM | – | – |
| Cc1cc(C#N)cc(C)c1Oc1cnc([N+](=O)[O-])c(Nc2ccc(C#N)cc2)c1 | > 324 µM | > 324 µM | > 324 µM | > 79 | 4.12 µM | – | – | – |
